Most compounds without a hit are left out; they make up all but 1.6% or so of the library.
pCIP destab = compounds decreasing mouse p/CIP protein stability. Q05BA5. F442A p/CIP-EGFP cells, EGFP fluorescence, 16 h. decrease of EGFP signal, % at 10 µM. 290,000 tested, 0.01% active. AID 1984;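 active = EGFP signal decrease of at least 30% at 10 µM or well 3 SD below plate mean, unless failing retest; inactive = the rest, including hits failing retest or dose response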
bovine MsrA act = bovine methionine sulfoxide reductase A activation. purified bovine MsrA, absorbance read-out. activation, % at 10.6 µM. 360,000 tested, 0.3% active; in the data active = activation above about 7.5%;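 also: 0% = vehicle and 100% = reference activator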
MT1-MMP act inh = blocks activation of human MT1-MMP | P50281 | HT1080 RFP-PRO-GFP cells, GFP/RFP ratio fluorescence, overnight; percent of plate control window, DMSO zero | GFP/RFP ratio change, % at 20 µM | AID 651647 | 360,000 tested, 0.061% active;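 active = GFP/RFP ratio change of at least 30% with cell ATP level not reduced by more than half and red fluorescence within 50% of control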
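Read-out: GFP/RFP fluorescence ratio; Test system: RFP-PRO-GFP reporter HT1080 cells; Compound dosing: single-point 20 µM compound, 1% DMSO; Times: overnight compound exposure at 37 °C.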
MsrA inhibitor = bovine MsrA inhibition. purified bovine MsrA, absorbance read-out. inhibition, % at 15.5 µM. 360,000 tested, 0.75% active. AID 651718;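 also: 0% = vehicle wells with enzyme and 100% = reference inhibitor wells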
SKN-1 block = blocks SKN-1 activity in C. elegans; C. elegans VP596 Pgst-4::GFP/RFP ratio, acrylamide-induced, 24 h; inhibition, % at 21.8 µM; 360,000 tested, 0.49% active;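 active = interference check ratio from 0.5 to 1.5 plus GFP to RFP signal ratio inhibition reaching or exceeding a fixed threshold, cut at about 30% in these data, passing the limit was not always enough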
MsrA conf = confirmation of bovine MsrA inhibitors. inhibition, % at 15.5 µM. 2,300 tested, 41% active. purified bovine MsrA, absorbance read-out. AID 651822. shares compounds with MsrA inhibitor;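 also: coupled to thioredoxin reductase with NADPH and selenocystamine and DMSO as substrate; 0% = vehicle only and 100% = full effect of reference inhibitor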
Starred values were filed as active, the others as inactive. Rule as the data show it, unless noted: active = inhibition above about 4.5%; inactive = the rest.

How did Cc1ccc(S(=O)(=O)N(C)[C@H]2C[C@H]3c4[nH]c5cccc(-c6ccccc6)c5c4CCN3C(=O)[C@H]2[C@H](C)O)cc1 do in these assays?
MsrA inhibitor: 1.0

How did N#Cc1c(-c2ccccc2)[nH]c(=S)[nH]c1=O do in these assays?
pCIP destab: 7.6; bovine MsrA act: 5.8; MT1-MMP act inh: -0.7; MsrA inhibitor: 5.0*; SKN-1 block: -13.6; MsrA conf: 3.4

How did CC(=O)c1ccc(N2CCN(C(=O)CCCc3nc4ccccc4s3)CC2)cc1 do in these assays?
pCIP destab: -0.9; bovine MsrA act: -9.6; MT1-MMP act inh: 4.4; MsrA inhibitor: 5.7*; SKN-1 block: -1.3; MsrA conf: 2.6

How did COc1ccc(-c2cscc2N)cc1 do in these assays?
MsrA inhibitor: -1.0

Results for O=C(O)/C=C/c1cn(-c2ccccc2)nc1-c1ccccc1 ?
pCIP destab: 7.3; bovine MsrA act: -2.5; MT1-MMP act inh: 2.9; MsrA inhibitor: -0.3; SKN-1 block: 19.7

Results for Cc1ccc(/C=N\NC(=O)/C(=C\Nc2nccc(C)n2)NC(=O)c2ccccc2)cc1 ?
pCIP destab: -4.8; bovine MsrA act: -3.0; MT1-MMP act inh: -1.0; MsrA inhibitor: 5.9*; SKN-1 block: 0.0; MsrA conf: 6.0*

Results for COc1cc2c(cc1C=O)OC(C)C2 (stereo not drawn) ?
pCIP destab: -4.7; bovine MsrA act: -3.8; MT1-MMP act inh: -1.0; MsrA inhibitor: 1.0; SKN-1 block: 6.0

Results for O=C(/C=C(\Nc1cc(Cl)c(Cl)c(Cl)c1)c1ccccc1)c1ccccc1 ?
MsrA inhibitor: 0.1

What do the screens show for `COc1ccc(/C=N/Nc2nccnc2Cl)cc1`?
pCIP destab: -3.0; bovine MsrA act: -5.2; MT1-MMP act inh: -1.8; MsrA inhibitor: 4.7*; SKN-1 block: 8.0; MsrA conf: 2.1

What do the screens show for `NS(=O)(=O)c1ccc(NC(=O)/C=C/c2cccc(Cl)c2)cc1`?
pCIP destab: -5.5; bovine MsrA act: -3.2; MT1-MMP act inh: 1.7; MsrA inhibitor: 0.7; SKN-1 block: 4.3

How did COC(=O)[C@]12C[C@H](CC(=O)N3CCCCC3)C(=O)N(Cc3ccccc3)C1=C[C@H](C(C)(C)C)O[C@@H]2C do in these assays?
MsrA inhibitor: 1.0

How did COc1ccc(/C=N/N=C/c2ccc(OC)c(OC)c2)cc1OC do in these assays?
pCIP destab: -0.1; bovine MsrA act: 2.6; MT1-MMP act inh: -3.1; MsrA inhibitor: 2.0; SKN-1 block: 9.4

What do the screens show for `C=CCNc1nc(NCCNC(C)=O)c2sc(-c3ccccc3)cc2n1`?
bovine MsrA act: 2.9; MT1-MMP act inh: 6.0; MsrA inhibitor: 4.7*; SKN-1 block: -1.7; MsrA conf: 0.7

How did Oc1cccc(/C=N/n2c(C3CCCCC3)n[nH]c2=S)c1 do in these assays?
pCIP destab: 4.5; bovine MsrA act: 0.9; MT1-MMP act inh: -6.6; MsrA inhibitor: -1.3; SKN-1 block: 0.2

How did O=C(O)c1ccc2c(=O)n3c(nc2c1)/C(=C/c1ccc(F)cc1)CC3 do in these assays?
pCIP destab: -7.4; bovine MsrA act: -1.6; MT1-MMP act inh: 1.8; MsrA inhibitor: 5.5*; SKN-1 block: -2.8; MsrA conf: 4.4

Results for Nc1ccc(-c2nc3ccc(N)cc3[nH]2)cc1 ?
pCIP destab: -5.4; bovine MsrA act: -3.2; MT1-MMP act inh: 11.7; MsrA inhibitor: 5.5*; SKN-1 block: -1.0; MsrA conf: 4.0

Results for C=CCN1C(c2ccccc2)=CS/C1=C(\C#N)c1nnc2n1CCCCC2 ?
pCIP destab: -3.2; bovine MsrA act: -6.0; MT1-MMP act inh: 8.9; MsrA inhibitor: 4.8*; SKN-1 block: 9.1; MsrA conf: 2.7

How did COC(=O)Cc1nnn2c1[C@@H](C)[C@@H](c1ccccc1Br)OC[C@@H]2c1ccccc1 do in these assays?
MsrA inhibitor: 0.0

How did CC1(C)CC(=O)c2sc(NS(=O)(=O)c3ccc([N+](=O)[O-])cc3)nc2C1 do in these assays?
pCIP destab: -9.3; bovine MsrA act: -2.3; MT1-MMP act inh: 2.2; MsrA inhibitor: 6.3*; SKN-1 block: -2.9; MsrA conf: 3.7

What do the screens show for `COc1ccccc1CCn1cnc(-c2ccc(OC)c(OC)c2)c1CC(C)C`?
MsrA inhibitor: 0.7

Results for O=Cc1cn(-c2ccccc2)nc1-c1ccccc1 ?
pCIP destab: 4.8; bovine MsrA act: 0.8; MT1-MMP act inh: -0.9; MsrA inhibitor: 14.0*; SKN-1 block: 11.8; MsrA conf: 11.4*

What do the screens show for `CCc1cc(=O)oc2c(C)c(O)c(CN3CCCCC3)cc12`?
pCIP destab: -2.2; bovine MsrA act: 0.3; MT1-MMP act inh: 4.5; MsrA inhibitor: 5.4*; SKN-1 block: 16.7; MsrA conf: 2.8

How did NS(=O)(=O)c1ccc(NC(=S)NNC(=O)c2ccc(Br)o2)cc1 do in these assays?
pCIP destab: -8.4; bovine MsrA act: 2.4; MT1-MMP act inh: 2.2; MsrA inhibitor: 4.9*; SKN-1 block: 14.5; MsrA conf: 2.8

Results for CCN(CC)c1ccc(/C=N/NS(=O)(=O)c2ccc(CNC(C)=O)cc2)cc1 ?
pCIP destab: -19.9; bovine MsrA act: -4.2; MT1-MMP act inh: 0.1; MsrA inhibitor: 6.2*; SKN-1 block: -0.9; MsrA conf: 2.0

Results for O=C(N/N=C/c1ccc([N+](=O)[O-])o1)c1ccc2c(c1)OCO2 ?
pCIP destab: -11.7; bovine MsrA act: -1.9; MT1-MMP act inh: -5.6; MsrA inhibitor: 2.1; SKN-1 block: 7.7

What do the screens show for `CCCCCCCCN1C(=O)[C@@H](CC(=O)N2CCCC2)C[C@@]2(C(=O)OC)C1=C[C@H](C(C)(C)C)O[C@@H]2C`?
MsrA inhibitor: 0.2

Results for COCCNC(=O)C(c1ccc(C)o1)N(Cc1ccc(F)cc1)C(=O)Cn1nnc2ccccc21 (stereo not drawn) ?
pCIP destab: -7.1; bovine MsrA act: -0.3; MT1-MMP act inh: -5.8; MsrA inhibitor: 0.4; SKN-1 block: 6.9

How did CCN(CC)C(=O)c1ccc2nc3ccccc3nc2c1 do in these assays?
pCIP destab: -7.5; bovine MsrA act: -4.2; MT1-MMP act inh: -6.8; MsrA inhibitor: 5.6*; SKN-1 block: -1.0; MsrA conf: 2.0

What do the screens show for `CC(=C1N=C(c2ccccc2)OC1=O)c1cccs1`?
MsrA inhibitor: 0.3

How did CN1CCCCC(NC(=O)C23CC4CC(CC(C4)C2)C3)C1=O (stereo not drawn) do in these assays?
MsrA inhibitor: 1.2

What do the screens show for `NS(=O)(=O)c1cccc(NC(=O)/C=C/c2cccs2)c1`?
pCIP destab: -6.9; bovine MsrA act: -4.3; MT1-MMP act inh: 2.0; MsrA inhibitor: 5.1*; SKN-1 block: 8.6; MsrA conf: 4.4

How did COc1ccc(NC(=O)N(C)C[C@@H]2OCCCC[C@@H](C)Oc3ccc(NS(C)(=O)=O)cc3C(=O)N([C@H](C)CO)C[C@@H]2C)cc1 do in these assays?
MsrA inhibitor: -0.3

Source: PubChem
